Test results published in ChEMBL document CHEMBL1135621, “Development of novel EDG3 antagonists using a 3D database search and their structure-activity relationships” (J Med Chem, 2002).

Each compound was assayed against Sphingosine 1-phosphate receptor 3 (Homo sapiens) (UniProt Q99500) (assay: Inhibitory effect towards Sphingosine 1-phosphate receptor Edg-3 (EDG3)). Settings: concentration not given here.
Parameters: concentration or dose not given beside the values
In short: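 Hela cells transfected with human EDG3 cDNA, seeded in DMEM/10% FBS for 24 h at 37 °C, then in MEM for 24 h. Cells are loaded with 5 µM Calcium Green-1 AM in D-PBS(+) for 60 min, given 10 µM test compound for 5 min, then challenged with 1 µM S1P. Fluorescence (ex 485/em 535 nm) is read every 3 s for 30 s. Inhibition (%) is the RFU difference versus the 0.1% DMSO control, averaged over triplicate wells, run on three separate days.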

Chain of Sphingosine 1-phosphate receptor 3 (Homo sapiens) (Q99500 whole entry): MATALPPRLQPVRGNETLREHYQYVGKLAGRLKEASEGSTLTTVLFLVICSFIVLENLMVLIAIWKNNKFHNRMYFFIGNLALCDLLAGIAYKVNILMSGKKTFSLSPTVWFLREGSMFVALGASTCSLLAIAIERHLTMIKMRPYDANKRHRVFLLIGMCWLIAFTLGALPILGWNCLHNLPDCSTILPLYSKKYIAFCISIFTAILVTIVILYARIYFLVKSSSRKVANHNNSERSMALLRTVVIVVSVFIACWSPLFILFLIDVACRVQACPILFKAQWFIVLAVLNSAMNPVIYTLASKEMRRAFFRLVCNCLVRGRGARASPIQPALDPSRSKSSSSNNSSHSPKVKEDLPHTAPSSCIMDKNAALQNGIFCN

Q: `CCCCCc1ccc(C2N[C@H](C(=O)O)CS2)cc1` (stereo partly drawn) was tested. Which inhibition did it give?
A: Its inhibition is 13%.

Q: `CCCCCCCCCCCCC1NC(C(=O)O)CCS1` (stereo not drawn) was tested. Which inhibition did it give?
A: The inhibition was 0.3%.

Q: `CCCCCCCCCCCCC1NC(C(=O)O)CS1` (stereo not drawn) was tested. Which inhibition did it give?
A: The inhibition was 15.9%.

Q: `CCCCCCCCCCC1NC(C(=O)O)CS1` (stereo not drawn) was tested. Which inhibition did it give?
A: The inhibition was 26.4%.

Q: For `CCCCCCCCCCCCCC1NC(C(=O)O)CCS1` (stereo not drawn), which inhibition is on record?
A: Its inhibition is 5.9%.

Q: Which inhibition does the source give for `CCCCCCCCCCC1NC(C(=O)O)CCS1` (stereo not drawn) here?
A: Its inhibition is 9.3%.

Q: Which inhibition does the source give for `CCCCCCCCCC1NC(C(=O)O)CS1` (stereo not drawn) here?
A: Its inhibition is 14.8%.

Q: How did the inhibition turn out when `CCCCCCCc1cccc(C2N[C@H](C(=O)O)CS2)c1` (stereo partly drawn) was run?
A: Its inhibition is 43.4%.

Q: Which inhibition does the source give for `CCCCCCCCCCCC1NC(C(=O)O)CCS1` (stereo not drawn) here?
A: The inhibition was 9.4%.

Q: Which inhibition does the source give for `CCCCCCCCCCC[C@H]1N[C@H](C(=O)O)CS1` here?
A: Its inhibition is 37.6%.

Q: `CCCCCCCCCCCCCC1NC(C(=O)O)CS1` (stereo not drawn) was tested. Which inhibition did it give?
A: The inhibition was 6.6%.

Q: For `CCCCCCCc1ccc(C2N[C@H](C(=O)O)CS2)cc1` (stereo partly drawn), which inhibition is on record?
A: The inhibition was 42.9%.

Q: How did the inhibition turn out when `CCCCCc1cccc(C2N[C@H](C(=O)O)CS2)c1` (stereo partly drawn) was run?
A: The inhibition was 9.9%.

Q: With `CCCCCCCCCC[C@H]1N[C@H](C(=O)O)CS1` as the compound, how does the inhibition read?
A: Its inhibition is 34.5%.

Q: How did the inhibition turn out when `CCCCCCC1NC(C(=O)O)CS1` (stereo not drawn) was run?
A: The inhibition was 0%.

Q: How did the inhibition turn out when `CCCCCCCCCc1cccc(C2N[C@H](C(=O)O)CS2)c1` (stereo partly drawn) was run?
A: The inhibition was 37.2%.

Q: `CCCCCCCCCC1NC(C(=O)O)CCS1` (stereo not drawn) was tested. Which inhibition did it give?
A: Its inhibition is 6.9%.

Q: How did the inhibition turn out when `CCCCCCCCCc1ccc(C2N[C@H](C(=O)O)CS2)cc1` (stereo partly drawn) was run?
A: The inhibition was 21.9%.
